# From PubChem
# Hits are enriched below; roughly 1.9% of the tested compounds scored in any of these assays.
# TDP2 absorb: TDP2 (human) inhibition, absorbance primary screen; O95551; recombinant TDP2, T5PNP hydrolysis, p-nitrophenol absorbance 415 nm; inhibition, % at 12.8 µM; hit rate 0.34% among 370,000; AID 720702;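 active = inhibition above the mean of all tested compounds plus 3 SD, set per campaign, cut at about 25% in these data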;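 also: 0% = DMSO with enzyme and 100% = buffer with substrate but no TDP2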
#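 Test system: human TDP2 enzyme; Input: 120 nM TDP2 per well; Buffer or medium: Mg2+-containing Tris-HCl buffer, pH 7.5; Reagent: 5 mM T5PNP; Dosing: 12.8 µM single point, 1% DMSO; Incubation: reaction 2 h, 37 °C; Detection: p-Nitrophenol epi absorbance; Read-out: % inhibition relative to enzyme-containing and enzyme-free wells; Replicates: single well per compound.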
# MBD2 DNA inh: MBD2-methylated oligo binding inhibition; TR-FRET, MBD2 binding to methylated oligonucleotide; hit rate 0.31% among 370,000; Q9UBB5; AID 686964; inhibition, % at 4.4 µM; in the data active = inhibition above about 13%
# Target sequence (Q9UBB5 whole entry, looked up): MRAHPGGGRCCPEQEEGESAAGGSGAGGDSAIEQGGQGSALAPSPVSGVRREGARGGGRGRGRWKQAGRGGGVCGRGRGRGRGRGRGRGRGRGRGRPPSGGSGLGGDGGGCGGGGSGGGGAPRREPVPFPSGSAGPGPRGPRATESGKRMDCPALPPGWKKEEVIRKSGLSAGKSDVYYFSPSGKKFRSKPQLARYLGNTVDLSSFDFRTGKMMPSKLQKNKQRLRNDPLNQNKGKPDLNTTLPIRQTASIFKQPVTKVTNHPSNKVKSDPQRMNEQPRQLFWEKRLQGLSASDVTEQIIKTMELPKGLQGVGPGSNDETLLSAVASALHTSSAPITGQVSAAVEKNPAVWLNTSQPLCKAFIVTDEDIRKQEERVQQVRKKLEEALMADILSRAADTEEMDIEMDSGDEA
# Rin1 Abl inh: blocks binding of human Rin1 to Abl | inhibition, % at 7.35 µM | TR-FRET Rin1/Abl binding, biochemical | AID 588664 | hit rate 0.4% among 360,000; in the data active = inhibition above about 5%, passing the limit was not always enough
# UHRF1 MBD2 ctr: human UHRF1 methylated DNA binding inhibitors; Q96T88; UHRF1 binding to methylated oligo, TR-FRET; inhibition, % at 4.4 µM; hit rate 0.75% among 370,000; AID 687016; in the data active = inhibition above about 21%;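 also: UHRF1 SRA domain binding a hemimethylated CpG hairpin DNA probe; 0% = median of test compound wells and 100% = reference inhibitor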
# LEDGF integ inh: blocks HIV-1 LEDGF/p75-dependent DNA integration; AID 743269; TR-FRET IN-LEDGF/p75 DNA integration, Eu/Cy5; hit rate 0.64% among 370,000; inhibition, % at 3.7 µM;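 active = inhibition above the screen-wide mean plus 3 SD, cut at about 13% in these data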;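 also: signal is the Cy5 over europium emission ratio at 671 and 618 nm; 0% = plate median of compound wells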
# Rin1-Abl confirm: Rin1-Abl interaction inhibition confirmation | inhibition, % at 7.35 µM | hit rate 49% among 1,300 | shares compounds with Rin1 Abl inh | AID 602124 | TR-FRET Rin1-Abl binding, purified proteins; in the data active = inhibition above about 6.5%
# GFP quench-1: quenches GFP fluorescence, counter-screen for Rin1-Abl inhibitors. hit rate 8.5% among 1,300. inhibitors/quenchers counterscreen. inhibition, % at 6.75 µM. shares compounds with Rin1 Abl inh; in the data active = inhibition above about 6.5%;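 also: ABL1-eGFP fusion protein alone without its partner RIN1-SBP; 0% = protein with vehicle and 100% = wells lacking protein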
# GFP quench dose: GFP fluorescence interference dose response; shares compounds with Rin1 Abl inh; GFP fluorescence interference/quenching counterscreen; IC50, µM; 230 tested, under 10 active; AID 602182;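 also: ABL1-eGFP fusion protein alone without its RIN1 binding partner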
# GFP quench-2: quenches GFP fluorescence in Rin1-Abl counterscreen; AID 602397; 25 tested, under 10 active; IC50, µM; shares compounds with Rin1 Abl inh; GFP fluorescence quenching counterscreen, biochemical
# Active calls of the source: *; / = no result shown. Unless noted, no rule for the calls is given here.
SMILES,TDP2 absorb,MBD2 DNA inh,Rin1 Abl inh,UHRF1 MBD2 ctr,LEDGF integ inh,Rin1-Abl confirm,GFP quench-1,others
Cc1ccccc1NC(=O)c1c(C)cc(=O)oc1C,-13,5,1,4,-1,/,/,
OCC1SC(O)C(O)C(O)C1O (configuration not stated),4,-2,/,-1,-1,/,/,
O=C(Nc1ccc(Cl)cn1)c1ccccc1SCc1ccccc1,17,-1,-1,0,1,/,/,
O=C(Nc1ccc(O)cc1C(=O)O)c1cccc(Br)c1,8,-2,16*,-4,1,24*,-1,GFP quench dose=>68
COC(=O)c1cc(-c2cccc(C(C)C)c2)c(=O)n2c1CCC2,-12,-1,/,0,3,/,/,
COc1ccccc1N1CCN(C(=O)c2ccc3c(c2)CCN3S(C)(=O)=O)CC1,-11,-2,-2,0,3,/,/,
CN(C(=O)c1ccc(NC(=O)Cc2ccc(NC(=O)C3CCN(C(=O)c4ccccc4)CC3)cc2)cc1)C1CC1,-5,-4,77*,0,-1,79*,-1,GFP quench dose=>67;GFP quench-2=>68
O=C(c1ccc(Cl)c(Cl)c1)N1CCC(=O)N(C(COCc2ccccc2)Cc2ccccc2)CC1 (configuration not stated),0,-3,9.5*,-2,-2,15*,0,
CCCc1cc(N2CCN(c3ccccn3)CC2)n2nc(C)c(-c3ccccc3)c2n1,-6,11,8.1*,8,-1,0,0,
CCOC(=O)N1CCN(CCC(=O)Nc2ccc(Br)c(C)c2)CC1,-13,0,8.9*,2,1,11*,2,
Cc1ccc(OCc2cc(C(=O)NCCn3cccn3)no2)cc1C,10,-3,2,1,-1,/,/,
CCC1(CC)C(=O)C2=C3C1[C@H](C(=O)OC)C=C(C(=O)OC)C[C@H]3n1c(=O)n(-c3ccccc3)c(=O)n1[C@H]2C (some centres not stated),-5,-3,24*,0,-1,23*,2,GFP quench dose=>68
CC(=O)c1cccc(OCc2cc(C(=O)N3CCC(N4CCCCC4)CC3)no2)c1,1,5,9.9*,-1,-3,6,0,
COc1ccc(Nc2nc(-c3cccc([N+](=O)[O-])c3)nc3ccccc23)cc1,-4,-1,5.7*,-4,-1,-1,0,
O=C(NCc1ccccc1)N1CCC(c2nc3ccc(Cl)cc3[nH]2)CC1,3,-1,/,0,-1,/,/,
Oc1ccc(/C=N/Nc2cccc(Cl)n2)c(O)c1,-3,-2,8.1*,-4,-1,2,1,
CN(C)c1ccc(C(C(=O)NCC2CCCO2)N(C(=O)c2snc(C(N)=O)c2N)c2ccc3c(c2)OCO3)cc1 (configuration not stated),8,1,0,1,-1,/,/,
O=C(O)c1ccc(CSc2nnc(-c3cccnc3)n2-c2ccc(Br)cc2)cc1,-4,-3,21*,2,3,33*,0,GFP quench dose=>68
C=C(C)CCC1(C)NC(=O)N(c2ccccc2)N1 (configuration not stated),14,-6,-1,1,0,/,/,
Cn1c(=O)c2[nH]c(SCC(=O)NCCc3ccc(F)cc3)nc2n(C)c1=O,12,0,/,1,-2,/,/,
N#CCCN(C(=O)CSc1ncccn1)c1ccc2c(c1)OCCO2,2,0,8.2*,-1,-2,8.8*,-1,
O=C(CCc1ccccc1-c1ccccc1CCNC(=O)c1cccc(F)c1)NCc1ccccc1,4,6,/,2,-3,/,/,
CC(C)(C)C(=O)CSc1nnc(SCc2cccc3ccccc23)s1,2,1,/,-1,-1,/,/,
COc1ccc(Br)cc1CN(C)C(=O)c1ccccc1OCc1c(C)noc1C,-8,1,9.0*,-1,-4,-1,-2,
CCOc1nc(Nc2ccc(OC)cc2)nc(OCC)n1,5,3,9.2*,10,1,3,-1,
SMILES,TDP2 absorb,MBD2 DNA inh,Rin1 Abl inh,UHRF1 MBD2 ctr,LEDGF integ inh,Rin1-Abl confirm,GFP quench-1,others
CC1(C)Cc2nc3sc4c(=O)[nH]cnc4c3cc2CS1,1,-3,45*,0,5,41*,0,GFP quench dose=>68
CCCCOC(=O)c1ccc(NC(=O)CN2C(=O)NC3(CCCCCC3)C2=O)cc1,-1,5,12*,-4,-1,10*,1,
CC(=O)Nc1sc2c(c1-c1nc3ccccc3s1)CCOC2,10,-1,/,-14,-3,/,/,
CCN(CC)c1ccc(C=Nn2c(-c3ccc(F)cc3)n[nH]c2=S)c(O)c1,2,5,/,-2,2,/,/,
Cc1nn(CC(=O)Nc2ccc3c(c2)nc2n3CCOC2)c(=O)c2ccccc12,-4,0,10*,0,-3,-1,1,
O=C(O)c1cccc(-n2cccc2/C=C2\NC(=O)N(Cc3ccc(F)cc3)C2=O)c1,5,1,2,9,2,/,/,
Cc1ccc(C)c(OCCCNC2CCCC2)c1C,0,-2,13*,0,1,1,-1,
C=C(C)Cn1c(SCC(=O)N/N=C(\C)c2ccc([N+](=O)[O-])cc2)nnc1-c1ccc(Br)cc1,-10,4,/,3,5,/,/,
CCN(CC)c1ccc(C=NNC(=O)c2cc(-c3ccc(C)c(C)c3)n[nH]2)c(O)c1,7,1,/,-2,-3,/,/,
COC(=O)[C@]1(C#N)CC(=O)N(CC(C)C)[C@@H]1c1ccccc1,0,3,/,0,-2,/,/,
N=C(N)c1ccc(N=Nc2c(O)ccc3c2[nH]c2ccccc23)cc1,5,11,22*,16,0,24*,20*,
CCC(CC)CN1CCC(CN2C(=O)C(=O)NC[C@@H]2CC(C)C)CC1,4,1,19*,-2,6,14*,-2,
COc1ccccc1CN1C[C@@H]2C[C@@H](c3ccc4nsnc4c3)N3CCC[C@@]23C1=O,4,-6,22*,7,-11,25*,0,GFP quench dose=>68
Cc1ccc2nc(-c3ccc(NC(=O)CSc4nnc(-c5cccc(Cl)c5)n4Cc4ccco4)cc3)sc2c1,3,3,/,-2,-1,/,/,
COc1ccc(-c2cc(=O)c3c(O)cc(O)cc3o2)cc1,3,8,-3,-5,0,/,/,
O=S(=O)(c1ccccc1Br)N(Cc1cn(Cc2ccccc2)nn1)C1CC1,3,5,/,0,-1,/,/,
